Activity calls are given as the source filed them.
Experiments:
SW-620 [1] = assay: Induction of apoptosis in human SW620 cells assessed as early apoptotic cells at 2.5 uM after 48 hrs by Annexin V-FITC/propidium iodide staining based flow cytometry (reference value: 2.75%); format: functional
MCF7 [2] = assay: Cytotoxicity against human MCF7 cells assessed as inhibition of cell proliferation at 20 uM after 72 hrs by MTT assay relative to control; format: functional; conditions: MCF7, 72 h
Outline: (§1)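 Single-concentration screen at 20 μM with 72 h exposure in DMEM with 10% FBS, final DMSO 0.1%. Read-out was MTT (5 mg/mL, 4 h, 37°C), DMSO solubilisation and absorbance at 570 nm, expressed as percent inhibition. Lines reaching a threshold percentage went on to IC50 determination.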

SW-620 [3] = assay: Induction of apoptosis in human SW620 cells assessed as early apoptotic cells at 10 uM after 72 hrs by Annexin V-FITC/propidium iodide staining based flow cytometry (reference value: 2.1%); format: functional
SW-620 [4] = assay: Induction of apoptosis in human SW620 cells assessed as late apoptotic cells at 5 uM after 48 hrs by Annexin V-FITC/propidium iodide staining based flow cytometry (reference value: 0.2%); format: functional
SW-620 [5] = assay: Induction of apoptosis in human SW620 cells assessed as necrotic cells at 5 uM after 24 hrs by Annexin V-FITC/propidium iodide staining based flow cytometry (reference value: 0.15%); format: functional
SW-620 [6] = assay: Induction of apoptosis in human SW620 cells assessed as live cells at 10 uM after 48 hrs by Annexin V-FITC/propidium iodide staining based flow cytometry (reference value: 96.26%); format: functional
SW-620 [7] = assay: Induction of apoptosis in human SW620 cells assessed as live cells at 2.5 uM after 72 hrs by Annexin V-FITC/propidium iodide staining based flow cytometry (reference value: 97.34%); format: functional
[8] = Cytotoxicity against human EJ28 cells assessed as inhibition of cell proliferation at 20 uM after 72 hrs by MTT assay relative to control; format: functional; conditions: EJ-28, 72 h; outline: as §1
SW-620 [9] = assay: Induction of apoptosis in human SW620 cells assessed as late apoptotic cells at 10 uM after 48 hrs by Annexin V-FITC/propidium iodide staining based flow cytometry (reference value: 0.2%); format: functional
SW-620 [10] = assay: Induction of apoptosis in human SW620 cells assessed as live cells at 1.25 uM after 72 hrs by Annexin V-FITC/propidium iodide staining based flow cytometry (reference value: 97.34%); format: functional
SW-620 [11] = assay: Induction of apoptosis in human SW620 cells assessed as late apoptotic cells at 1.25 uM after 24 hrs by Annexin V-FITC/propidium iodide staining based flow cytometry (reference value: 0.43%); format: functional
SW-620 [12] = assay: Induction of apoptosis in human SW620 cells assessed as early apoptotic cells at 2.5 uM after 24 hrs by Annexin V-FITC/propidium iodide staining based flow cytometry (reference value: 2.35%); format: functional
SW-620 [13] = assay: Induction of apoptosis in human SW620 cells assessed as early apoptotic cells at 2.5 uM after 72 hrs by Annexin V-FITC/propidium iodide staining based flow cytometry (reference value: 2.1%); format: functional
SW-620 [14] = assay: Induction of apoptosis in human SW620 cells assessed as early apoptotic cells at 5 uM after 72 hrs by Annexin V-FITC/propidium iodide staining based flow cytometry (reference value: 2.1%); format: functional
SW-620 [15] = assay: Induction of apoptosis in human SW620 cells assessed as early apoptotic cells at 5 uM after 24 hrs by Annexin V-FITC/propidium iodide staining based flow cytometry (reference value: 2.35%); format: functional
MCF7 [16] = assay: Cytotoxicity against human MCF7 cells after 72 hrs by MTT assay; format: functional, cell-based; conditions: MCF7, 72 h
Outline: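 Tumour lines kept in DMEM with 10% FBS and 1% penicillin/streptomycin at 37°C, 5% CO2. Seeded at 1500-5000 cells/well by doubling time and size, 24 h, then compound in DMSO-containing medium (final DMSO 0.1%) for 72 h. MTT (5 mg/mL) 4 h at 37°C, DMSO solubilisation, absorbance at 570 nm.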

SW-620 [17] = assay: Induction of apoptosis in human SW620 cells assessed as early apoptotic cells at 1.25 uM after 24 hrs by Annexin V-FITC/propidium iodide staining based flow cytometry (reference value: 2.35%); format: functional
SW-620 [18] = assay: Induction of apoptosis in human SW620 cells assessed as late apoptotic cells at 10 uM after 72 hrs by Annexin V-FITC/propidium iodide staining based flow cytometry (reference value: 0.29%); format: functional
SW-620 [19] = assay: Induction of apoptosis in human SW620 cells assessed as late apoptotic cells at 5 uM after 24 hrs by Annexin V-FITC/propidium iodide staining based flow cytometry (reference value: 0.43%); format: functional
A549 = assay: Cytotoxicity against human A549 cells assessed as inhibition of cell proliferation at 20 uM after 72 hrs by MTT assay relative to control; format: functional; conditions: A549, 72 h; outline: as §1
HT-1080 = assay: Cytotoxicity against human HT1080 cells assessed as inhibition of cell proliferation at 20 uM after 72 hrs by MTT assay relative to control; format: functional; conditions: HT-1080, 72 h; outline: as §1
SW-620 [20] = assay: Anticlonogenic activity against human SW620 cells assessed as colony formation at 0.3125 uM after 10 days by crystal violet staining based imaging analysis (reference value: 100%); format: functional
Outline: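 SW620 cells seeded at 1000 cells/well in DMEM, left overnight at 37°C, 5% CO2, then exposed to compound for ten days with drug-containing medium renewed every three days. Cells were PBS-washed, fixed in 4% paraformaldehyde for 15 min, stained with 0.5% (w/v) crystal violet for 10 min, air-dried, photographed, and colonies quantified by image analysis.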

SW-620 [21] = assay: Cytotoxicity against human SW620 cells assessed as inhibition of cell proliferation at 20 uM after 72 hrs by MTT assay relative to control; format: functional; conditions: SW-620, 72 h; outline: as §1
SW-620 [22] = assay: Induction of apoptosis in human SW620 cells assessed as necrotic cells at 1.25 uM after 48 hrs by Annexin V-FITC/propidium iodide staining based flow cytometry (reference value: 0.23%); format: functional
SW-620 [23] = assay: Induction of apoptosis in human SW620 cells assessed as late apoptotic cells at 1.25 uM after 48 hrs by Annexin V-FITC/propidium iodide staining based flow cytometry (reference value: 0.2%); format: functional
SW-620 [24] = assay: Inhibition of colony formation in human SW620 cells at 1.25 to 5 uM after 10 days by crystal violet staining based assay; format: functional, cell-based
Outline: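 SW620 cells seeded at 1000 cells/well in DMEM and incubated overnight at 37°C, 5% CO2. Compound-containing medium was given for ten days and renewed every three days. Cells were then washed with PBS, fixed 15 min in 4% paraformaldehyde, stained 10 min with 0.5% (w/v) crystal violet, washed, air-dried and photographed. Colony formation was quantified from the images.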

SW-620 [25] = assay: Induction of apoptosis in human SW620 cells assessed as early apoptotic cells at 10 uM after 48 hrs by Annexin V-FITC/propidium iodide staining based flow cytometry (reference value: 2.75%); format: functional
SW-620 [26] = assay: Induction of apoptosis in human SW620 cells assessed as late apoptotic cells at 2.5 uM after 24 hrs by Annexin V-FITC/propidium iodide staining based flow cytometry (reference value: 0.43%); format: functional
SW-620 [27] = assay: Induction of apoptosis in human SW620 cells assessed as live cells at 5 uM after 72 hrs by Annexin V-FITC/propidium iodide staining based flow cytometry (reference value: 97.34%); format: functional

COc1ccc(/C=C2\CCC/C(=C\c3cc(OC)c(OC)c(OC)c3)C2=O)cc1OC
Activity (SW-620 [1]): 12.28%
inhibition at 20 µM (MCF7 [2]): > 50%
Activity (SW-620 [3]): 2.85%
Activity (SW-620 [4]): 60.42%
Activity (SW-620 [5]): 0.36%
Activity (SW-620 [6]): 13.21%
Activity (SW-620 [7]): 66.34%
inhibition at 20 µM [8]: > 50%
Activity (SW-620 [9]): 75.36%
Activity (SW-620 [10]): 34.33%
Activity (SW-620 [11]): 0.31%
Activity (SW-620 [12]): 12.47%
Activity (SW-620 [13]): 14.37%
Activity (SW-620 [14]): 3.48%
Activity (SW-620 [15]): 40.26%
IC50 (MCF7 [16]): 1600 nM
Activity (SW-620 [17]): 9.26%
Activity (SW-620 [18]): 94.51%
Activity (SW-620 [19]): 0.35%
inhibition at 20 µM (A549): > 50%
inhibition at 20 µM (HT-1080): > 50%
Activity (SW-620 [20]): 93.6%
inhibition at 20 µM (SW-620 [21]): > 50%
Activity (SW-620 [22]): 0.2%
Activity (SW-620 [23]): 0.37%
inhibition (SW-620 [24]): Active
Activity (SW-620 [25]): 0.37%
Activity (SW-620 [26]): 1%
Activity (SW-620 [27]): 3.13%

COc1ccc(/C=C2\CCC/C(=C\c3cccc(O)c3)C2=O)cc1OC
Activity (SW-620 [1]): 4.43%
inhibition at 20 µM (MCF7 [2]): > 50%
Activity (SW-620 [3]): 2.49%
Activity (SW-620 [4]): 40.61%
Activity (SW-620 [5]): 0.35%
Activity (SW-620 [6]): 17%
Activity (SW-620 [7]): 63.72%
inhibition at 20 µM [8]: > 50%
Activity (SW-620 [9]): 71.12%
Activity (SW-620 [10]): 92.34%
Activity (SW-620 [11]): 0.31%
Activity (SW-620 [12]): 5.46%
Activity (SW-620 [13]): 4.52%
Activity (SW-620 [14]): 10.2%
Activity (SW-620 [15]): 23.28%
IC50 (MCF7 [16]): 2900 nM
Activity (SW-620 [17]): 4.33%
Activity (SW-620 [18]): 95.18%
Activity (SW-620 [19]): 2.26%
inhibition at 20 µM (A549): > 50%
inhibition at 20 µM (HT-1080): > 50%
Activity (SW-620 [20]): 97.9%
inhibition at 20 µM (SW-620 [21]): > 50%
Activity (SW-620 [22]): 0.41%
Activity (SW-620 [23]): 0.92%
inhibition (SW-620 [24]): Active
Activity (SW-620 [25]): 9.84%
Activity (SW-620 [26]): 0.64%
Activity (SW-620 [27]): 6.2%

Reference: ChEMBL document CHEMBL4270616, “Asymmetrical meta-methoxylated diarylpentanoids: Rational design, synthesis and anti-cancer evaluation in-vitro” (Eur J Med Chem, 2018)
